How the values were obtained:
Type in all cases: cell-based
Tubulin (Homo sapiens) [1] = target: T1, Tubulin (Homo sapiens) (UniProt P68371+Q9H4B7+P0DPH7+P68366+Q13509+Q71U36+P04350+Q3ZCM7+P07437+P68363+Q9BQE3+Q6PEY2+Q13885+Q9BVA1+Q9BUF5); assay: Stabilization of microtubules in human QBI293 cells assessed as fold change in acetylated tubulin levels at 1 uM after 4 hrs by ELISA relative to DMSO
Method in brief: (§1)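 QBI293 cells were grown in DMEM with 10% FBS, 2 mM L-glutamine and penicillin/streptomycin, then plated at 6 × 10^5 cells/well and left overnight. Medium was replaced with fresh medium holding vehicle (DMSO) or compound, and cells were incubated 4 h. Whole-cell extract supernatants were protein-normalized by BCA assay. AcTub and α-tubulin were quantified by ELISA against standard curves. Values are fold-change over DMSO, analysed by one-way ANOVA.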

Tubulin (Homo sapiens) [2] = target: T1, Tubulin (Homo sapiens); assay: Stabilization of microtubules in human QBI293 cells assessed as fold change in acetylated tubulin levels at 10 uM after 4 hrs by ELISA relative to DMSO; method in brief: as §1
Tubulin (Homo sapiens) [3] = target: T1, Tubulin (Homo sapiens); assay: Stabilization of microtubules in human QBI293 cells assessed as fold change in alpha tubulin levels at 1 uM after 4 hrs by ELISA relative to DMSO; method in brief: as §1
Tubulin (Homo sapiens) [4] = target: T1, Tubulin (Homo sapiens); assay: Stabilization of microtubules in human QBI293 cells assessed as fold change in alpha tubulin levels at 10 uM after 4 hrs by ELISA relative to DMSO; method in brief: as §1
Tubulin (Homo sapiens) [5] = target: T1, Tubulin (Homo sapiens); assay: Stabilization of microtubules in human QBI293 cells assessed as fold change in acetylated tubulin levels at 1 uM after 4 hrs by ELISA relative to cevipabulin
Tubulin (Homo sapiens) [6] = target: T1, Tubulin (Homo sapiens); assay: Stabilization of microtubules in human QBI293 cells assessed as fold change in acetylated tubulin levels at 10 uM after 4 hrs by ELISA relative to cevipabulin
Tubulin (Homo sapiens) [7] = target: T1, Tubulin (Homo sapiens); assay: Stabilization of microtubules in human QBI293 cells assessed as increase in acetylated tubulin levels after 4 hrs by ELISA
Method in brief: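 QBI293 cells are grown in DMEM with 10% FBS, 2 mM L-glutamine and penicillin/streptomycin, plated at 6 × 10^5 cells/well and incubated overnight. […] Acetyl- and total α-tubulin in whole-cell extract supernatants are measured by ELISA against standard curves, with protein by BCA. Values are fold-change over DMSO; AcTub is also given relative to 100 nM cevipabulin positive control. Significance is by one-way ANOVA.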

SMILES | fold change (FC) (Tubulin (Homo sapiens) [1]) | fold change (FC) (Tubulin (Homo sapiens) [2]) | fold change (FC) (Tubulin (Homo sapiens) [3]) | fold change (FC) (Tubulin (Homo sapiens) [4]) | fold change (FC) (Tubulin (Homo sapiens) [5]) | fold change (FC) (Tubulin (Homo sapiens) [6]) | Activity (Tubulin (Homo sapiens) [7])
CC(Oc1c(-c2c(F)cc(F)cc2F)c(Cl)nc2ncnn12)C(F)(F)F (centres undefined) | 0.91 | 1.01 | 1.03 | 1.04 | 0.19 | 0.21 | –
C[C@H](Nc1c(-c2ccccc2)c(Cl)nc2ncnn12)C(F)(F)F | 1.11 | 2.07 | 1.09 | 1.03 | 0.12 | 0.3 | Dose-dependent effect
CC(C)Nc1c(-c2c(F)cc(F)cc2F)c(Cl)nc2ncnn12 | 1.15 | 2.01 | 0.92 | 0.98 | 0.15 | 0.27 | Dose-dependent effect
C[C@@H](Nc1c(-c2c(F)cc(F)cc2F)c(Cl)nc2ncnn12)C(F)(F)F | 1.39 | 2.47 | 1.23 | 1.47 | 0.24 | 0.43 | Dose-dependent effect
CCCNc1c(-c2c(F)cc(F)cc2F)c(Cl)nc2ncnn12 | 1.15 | 1.14 | 1.14 | 0.86 | 0.27 | 0.26 | –
C[C@H](Nc1c(-c2cc(F)cc(F)c2)c(Cl)nc2ncnn12)C(F)(F)F | 1.52 | 3.97 | 1.12 | 1.12 | 0.12 | 0.3 | Dose-dependent effect
C[C@H](Nc1c(-c2ccc(C#N)cc2F)c(Cl)nc2ncnn12)C(F)(F)F | 2.01 | 3.64 | 1 | 1 | 0.37 | 0.67 | –
C[C@H](Nc1c(-c2c(F)cc([S@@+]([O-])CCCN(C)C)cc2F)c(Cl)nc2ncnn12)C(F)(F)F | 1.49 | 1.39 | 1.22 | 0.98 | 0.34 | 0.32 | –
C[C@H](Nc1c(Cc2c(F)cc(F)cc2F)c(Cl)nc2ncnn12)C(F)(F)F | 1.26 | 1.43 | 1.01 | 1.05 | 0.09 | 0.1 | –
C[C@H](Nc1c(-c2ccc(F)cc2F)c(Cl)nc2ncnn12)C(F)(F)F | 1.54 | 3.19 | 0.99 | 0.86 | 0.13 | 0.27 | Dose-dependent effect
C[C@H](Nc1c(-c2c(F)cc(F)cc2F)c(Cl)nc2ncnn12)C(C)(C)C | – | – | – | – | – | – | Dose-dependent effect
C[C@H](Nc1c(-c2ccc(F)cc2)c(Cl)nc2ncnn12)C(F)(F)F | 1.05 | 2.41 | 1.04 | 1.13 | 0.07 | 0.16 | Dose-dependent effect
C[C@H](Nc1c(-c2c(F)cccc2F)c(Cl)nc2ncnn12)C(F)(F)F | 2.2 | 5.28 | 1.06 | 1.02 | 0.16 | 0.39 | Dose-dependent effect
C[C@H](Nc1c(-c2c(F)cc(C#N)cc2F)c(Cl)nc2ncnn12)C(F)(F)F | 1.9 | 3.56 | 0.94 | 0.95 | 0.27 | 0.51 | Dose-dependent effect
C[C@H](Nc1c(-c2c(F)cc(S(=O)(=O)CCCN(C)C)cc2F)c(Cl)nc2ncnn12)C(F)(F)F | 1.13 | 1.08 | 0.7 | 1.07 | 0.24 | 0.23 | –
C[C@H](Nc1c(-c2ccc(F)c(F)c2F)c(Cl)nc2ncnn12)C(F)(F)F | 1.5 | 4.28 | 1.11 | 0.88 | 0.12 | 0.34 | Dose-dependent effect
CC(C)[C@@H](C)Nc1c(-c2ccc(C#N)cc2F)c(Cl)nc2ncnn12 (stereo in doubt; 68) | 2.15 | 2.29 | 0.95 | 0.92 | 0.47 | 0.5 | –
C[C@H](Nc1c(-c2c(F)cc(F)cc2F)c(Cl)nc2ncnn12)C(F)(F)F | – | – | – | – | – | – | Dose-dependent effect
C[C@H](Nc1c(-c2c(F)cc(N)cc2F)c(Cl)nc2ncnn12)C(F)(F)F | 0.94 | 0.69 | 0.97 | 0.96 | 0.17 | 0.13 | –
C[C@H](Nc1c(-c2c(F)cc(S(C)(=O)=O)cc2F)c(Cl)nc2ncnn12)C(F)(F)F | 1.21 | 1.23 | 1.03 | 1.02 | 0.19 | 0.19 | –
N#Cc1cc(F)c(-c2c(Cl)nc3ncnn3c2N2CCCCCCC2)c(F)c1 | 3.24 | 4.4 | 1.01 | 0.99 | 0.58 | 0.79 | –
CC(C)(C)CNc1c(-c2c(F)cc(F)cc2F)c(Cl)nc2ncnn12 | – | – | – | – | – | – | Dose-dependent effect
CC(C)[C@@H](C)Nc1c(-c2ccc(C#N)cc2F)c(Cl)nc2ncnn12 (stereo in doubt; 67) | 2.79 | 3.42 | 0.99 | 0.93 | 0.61 | 0.75 | –
Oc1c(-c2c(F)cc(F)cc2F)c(Cl)nc2ncnn12 | 1.04 | 1.03 | 1.06 | 1.02 | 0.17 | 0.17 | –
CC(C)[C@@H](Nc1c(-c2c(F)cc(F)cc2F)c(Cl)nc2ncnn12)C(F)(F)F | – | – | – | – | – | – | Dose-dependent effect
C[C@H](Nc1c(-c2c(F)cc([S+](C)[O-])cc2F)c(Cl)nc2ncnn12)C(F)(F)F (some centres undefined) | 0.84 | 0.87 | 0.96 | 0.93 | 0.21 | 0.21 | –
Nc1c(-c2c(F)cc(F)cc2F)c(Cl)nc2ncnn12 | 1.18 | 1.12 | 1.08 | 1.05 | 0.09 | 0.08 | –
CC(C)[C@H](C)Nc1c(-c2c(F)cc(F)cc2F)c(Cl)nc2ncnn12 | – | – | – | – | – | – | Dose-dependent effect
Fc1cc(F)c(-c2c(Cl)nc3ncnn3c2Nc2ccccc2)c(F)c1 | 1.14 | 1.05 | 1.1 | 0.96 | 0.09 | 0.08 | –
Fc1cc(F)c(-c2c(Cl)nc3ncnn3c2NC2CC2)c(F)c1 | 1.17 | 1.27 | 1.2 | 1.26 | 0.07 | 0.07 | –
